From ChEMBL document CHEMBL2321824, “5-((1-Aroyl-1H-indol-3-yl)methylene)-2-thioxodihydropyrimidine-4,6(1H,5H)-diones as potential anticancer agents with anti-inflammatory properties” (2013)

Legend:
Assay type in all cases: functional
SK-MEL-5 = test: Cytotoxicity against human SK-MEL-5 cells
Outline: (§1)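 Tested in the NCI 60 human tumor cell line panel (leukemia, NSCLC, colon, CNS, melanoma, ovarian, renal, prostate and breast lines) at five doses. A single-dose pre-screen at 10 μM selected which compounds went on. Effect was plotted against log10 drug concentration for each line. GI50 is the molar concentration giving 50% growth inhibition; LC50 is the concentration killing 50% of cells.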

CCRF-CEM = test: Cytotoxicity against human CCRF-CEM cells; settings: for CC50: read-out: LC50 (the source's name); outline: as §1
LOX IMVI = test: Cytotoxicity against human LOXIMVI cells; settings: for CC50: read-out: LC50 (the source's name); outline: as §1
HCT-15 = test: Cytotoxicity against human HCT15 cells; settings: for CC50: read-out: LC50 (the source's name); outline: as §1
UACC-62 = test: Cytotoxicity against human UACC62 cells; settings: for CC50: read-out: LC50 (the source's name); outline: as §1
NCI/ADR-RES = test: Cytotoxicity against human NCI/ADR-RES cells; settings: for CC50: read-out: LC50 (the source's name); outline: as §1
SF-539 = test: Cytotoxicity against human SF539 cells; settings: for CC50: read-out: LC50 (the source's name); outline: as §1
K562 = test: Cytotoxicity against human K562 cells; outline: as §1
DU-145 = test: Cytotoxicity against human DU145 cells; settings: for CC50: read-out: LC50 (the source's name); outline: as §1
SR = test: Cytotoxicity against human SR cells; outline: as §1
U-251 = test: Cytotoxicity against human U251 cells; settings: for CC50: read-out: LC50 (the source's name); outline: as §1
M14 = test: Cytotoxicity against human M14 cells; outline: as §1
HL-60(TB) = test: Cytotoxicity against human HL-60(TB) cells; outline: as §1
HOP-62 = test: Cytotoxicity against human HOP62 cells; settings: for CC50: read-out: LC50 (the source's name); outline: as §1
SF-268 = test: Cytotoxicity against human SF268 cells; outline: as §1
MDA-MB-435 = test: Cytotoxicity against human MDA-MB-435 cells; settings: for CC50: read-out: LC50 (the source's name)
Outline: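 Tested in the NCI 60 human tumor cell line panel (leukemia, NSCLC, colon, CNS, melanoma, ovarian, renal, prostate and breast lines) at five doses. A single-dose pre-screen at 10 μM selected which compounds went on. Effect was plotted against log10 drug concentration for each line.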

HCT-116 = test: Cytotoxicity against human HCT116 cells; settings: for CC50: read-out: LC50 (the source's name); outline: as §1
KM12 = test: Cytotoxicity against human KM12 cells; settings: for CC50: read-out: LC50 (the source's name); outline: as §1
OVCAR-3 = test: Cytotoxicity against human OVCAR3 cells; settings: for CC50: read-out: LC50 (the source's name); outline: as §1
UO-31 = test: Cytotoxicity against human UO31 cells; settings: for CC50: read-out: LC50 (the source's name); outline: as §1
HOP-92 = test: Cytotoxicity against human HOP92 cells; settings: for CC50: read-out: LC50 (the source's name); outline: as §1
MOLT-4 = test: Cytotoxicity against human MOLT4 cells; settings: for CC50: read-out: LC50 (the source's name); outline: as §1

Row | SMILES | GI50 (CCRF-CEM) [µM] | CC50 (CCRF-CEM) [µM] | GI50 (LOX IMVI) [µM] | CC50 (LOX IMVI) [µM] | GI50 (HCT-15) [µM] | CC50 (HCT-15) [µM] | GI50 (NCI/ADR-RES) [µM] | CC50 (NCI/ADR-RES) [µM] | GI50 (SF-539) [µM] | CC50 (SF-539) [µM] | GI50 (K562) [µM] | LC50 (K562) [µM] | GI50 (SR) [µM] | GI50 (M14) [µM] | GI50 (HL-60(TB)) [µM] | GI50 (SF-268) [µM] | CC50 (MDA-MB-435) [µM] | GI50 (HCT-116) [µM] | GI50 (OVCAR-3) [µM] | CC50 (OVCAR-3) [µM] | other results
1 | COc1ccc2c(c1)c(C=C1C(=O)NC(=S)NC1=O)cn2C(=O)c1ccccc1Br | 4 | > 100 | 2.92 | 47.9 | 3.83 | 89.9 | 3.23 | > 100 | 3 | 57.8 | 3.8 | > 100 | 2.55 | 3.52 | 3.24 | 3.86 | 8.43 | 3.76 | 2.77 | 33.1 | GI50 (SK-MEL-5): 3.47 µM; LC50 (SK-MEL-5): > 50 µM; GI50 (UACC-62): 3.38 µM; CC50 (UACC-62): 39.6 µM; GI50 (DU-145): 3.01 µM; CC50 (DU-145): 53.6 µM; LC50 (SR): > 100 µM; GI50 (U-251): 3.09 µM; CC50 (U-251): 42.1 µM; LC50 (M14): > 100 µM; LC50 (HL-60(TB)): > 100 µM; GI50 (HOP-62): 3.59 µM; CC50 (HOP-62): 64.3 µM; LC50 (SF-268): 52.2 µM; GI50 (MDA-MB-435): 1.77 µM; CC50 (HCT-116): > 100 µM; GI50 (KM12): 3.87 µM; CC50 (KM12): 51.9 µM
2 | O=C1NC(=S)NC(=O)C1=Cc1cn(C(=O)c2cccc3ccccc23)c2ccccc12 | 3.35 | > 100 | 3.59 | > 100 | 3.6 | 58.6 | 2.59 | > 100 | 3.58 | 55.6 | 3.71 | > 100 | 2.74 | 3.22 | 3.36 | 3.68 | 46.2 | 2.9 | 2.46 | > 100 | GI50 (UO-31): 3.93 µM; CC50 (UO-31): > 100 µM; LC50 (SR): 44.8 µM; GI50 (HOP-92): 1.3 µM; CC50 (HOP-92): 44.8 µM; LC50 (M14): 9.23 µM; GI50 (MOLT-4): 3.49 µM; CC50 (MOLT-4): 79 µM; LC50 (HL-60(TB)): > 100 µM; LC50 (SF-268): 50.7 µM; GI50 (MDA-MB-435): 1.91 µM; CC50 (HCT-116): > 100 µM
3 | COc1ccc2c(c1)c(C=C1C(=O)NC(=S)NC1=O)cn2C(=O)c1cccc2ccccc12 | 3.31 | > 100 | 3.8 | > 100 | 3.1 | > 100 | 3.14 | > 100 | 3.23 | > 100 | 3.52 | > 100 | 3.32 | 1.91 | 3.47 | 2.3 | 12 | 3.35 | 2.38 | 20.9 | GI50 (UO-31): 3.72 µM; CC50 (UO-31): > 100 µM; LC50 (SR): > 100 µM; GI50 (HOP-92): 1.09 µM; CC50 (HOP-92): > 100 µM; LC50 (M14): > 100 µM; GI50 (MOLT-4): 3.95 µM; CC50 (MOLT-4): > 100 µM; LC50 (HL-60(TB)): > 100 µM; LC50 (SF-268): > 100 µM; GI50 (MDA-MB-435): 2.01 µM; CC50 (HCT-116): > 100 µM
4 | COc1ccc(C(=O)n2cc(C=C3C(=O)NC(=S)NC3=O)c3cc(OC)ccc32)cc1 | 2.23 | > 50 | 1.86 | > 50 | 1.8 | > 50 | 2.91 |  | 2.56 | > 50 | 2.55 |  | 1.45 | 2.03 | 3.91 | 2.65 | 3.86 | 1.95 | 1.26 | > 50 | GI50 (SK-MEL-5): 2.31 µM; GI50 (UACC-62): 2.33 µM; CC50 (UACC-62): > 50 µM; GI50 (DU-145): 2.41 µM; CC50 (DU-145): > 50 µM; GI50 (U-251): 1.93 µM; CC50 (U-251): > 50 µM; GI50 (HOP-62): 3.12 µM; CC50 (HOP-62): > 50 µM; GI50 (KM12): 1.99 µM; CC50 (KM12): > 50 µM
